Experimental data as given in ChEMBL document CHEMBL3232791, “Synthesis and antibacterial evaluation of amino acid-antibiotic conjugates” (2014).

What was measured:
Assay type in all cases: functional
Staphylococcus aureus [1] = experiment: Antibacterial activity against Staphylococcus aureus RN4220 assessed as growth inhibition at 300 ug/ml after 16 hrs by spectrophotometric analysis; details: RN4220, 16 h, read-out: GI
Procedure, shortened: (§1)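 Growth inhibition read as OD600 on 300 µL culture samples, with untreated control cultures taken as maximum growth. Percent inhibition = (OD600 control − OD600 treated) × 100 / OD600 control. Parent antibiotics and their conjugates were run in parallel at three concentrations per compound, in biological duplicate.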

Escherichia coli [2] = experiment: Antibacterial activity against Escherichia coli DH5alpha assessed as growth inhibition at 100 ug/ml after 16 hrs by spectrophotometric method; details: DH5[alpha], read-out: GI; procedure, shortened: as §1
Staphylococcus aureus [3] = experiment: Antibacterial activity against Staphylococcus aureus RN4220 assessed as growth inhibition at 150 ug/ml after 16 hrs by spectrophotometric analysis; details: RN4220, 16 h, read-out: GI; procedure, shortened: as §1
Staphylococcus aureus [4] = experiment: Antibacterial activity against Staphylococcus aureus RN4220 assessed as growth inhibition at 75 ug/ml after 16 hrs by spectrophotometric analysis; details: RN4220, 16 h, read-out: GI; procedure, shortened: as §1
Escherichia coli [5] = experiment: Antibacterial activity against Escherichia coli DH5alpha assessed as growth inhibition at 75 ug/ml after 16 hrs by spectrophotometric method; details: DH5[alpha], read-out: GI; procedure, shortened: as §1
Escherichia coli [6] = experiment: Antibacterial activity against Escherichia coli DH5alpha assessed as growth inhibition at 50 ug/ml after 16 hrs by spectrophotometric method; details: DH5[alpha], read-out: GI; procedure, shortened: as §1
Escherichia coli [7] = experiment: Antibacterial activity against Escherichia coli DH5alpha assessed as growth inhibition at 1.5 ug/ml after 16 hrs by spectrophotometric method; details: DH5[alpha], read-out: GI; procedure, shortened: as §1
Staphylococcus aureus [8] = experiment: Antibacterial activity against Staphylococcus aureus RN4220 assessed as growth inhibition at 60 ug/ml after 16 hrs by spectrophotometric analysis; details: RN4220, 16 h, read-out: GI; procedure, shortened: as §1
Bacillus subtilis [9] = experiment: Antibacterial activity against Bacillus subtilis 168 assessed as growth inhibition at 20 ug/ml after 16 hrs by spectrophotometric analysis; details: subsp. subtilis str. 168, 16 h, read-out: GI; procedure, shortened: as §1
Pseudomonas aeruginosa [10] = experiment: Antibacterial activity against Pseudomonas aeruginosa PAO1 assessed as growth inhibition at 20 ug/ml after 16 hrs by spectrophotometric analysis; details: PAO1, 16 h, read-out: GI; procedure, shortened: as §1
Bacillus subtilis [11] = experiment: Antibacterial activity against Bacillus subtilis 168 assessed as growth inhibition at 10 ug/ml after 16 hrs by spectrophotometric analysis; details: subsp. subtilis str. 168, 16 h, read-out: GI; procedure, shortened: as §1
Staphylococcus aureus [12] = experiment: Antibacterial activity against Staphylococcus aureus RN4220 assessed as growth inhibition at 15 ug/ml after 16 hrs by spectrophotometric analysis; details: RN4220, 16 h, read-out: GI; procedure, shortened: as §1
Pseudomonas aeruginosa [13] = experiment: Antibacterial activity against Pseudomonas aeruginosa PAO1 assessed as growth inhibition at 10 ug/ml after 16 hrs by spectrophotometric analysis; details: PAO1, 16 h, read-out: GI; procedure, shortened: as §1
Bacillus subtilis [14] = experiment: Antibacterial activity against Bacillus subtilis 168 assessed as growth inhibition at 5 ug/ml after 16 hrs by spectrophotometric analysis; details: subsp. subtilis str. 168, 16 h, read-out: GI; procedure, shortened: as §1
Pseudomonas aeruginosa [15] = experiment: Antibacterial activity against Pseudomonas aeruginosa PAO1 assessed as growth inhibition at 40 ug/ml after 16 hrs by spectrophotometric analysis; details: PAO1, 16 h, read-out: GI; procedure, shortened: as §1
Escherichia coli [16] = experiment: Antibacterial activity against Escherichia coli DH5alpha assessed as growth inhibition at 3 ug/ml after 16 hrs by spectrophotometric method; details: DH5[alpha], read-out: GI; procedure, shortened: as §1
Staphylococcus aureus [17] = experiment: Antibacterial activity against Staphylococcus aureus RN4220 assessed as growth inhibition at 30 ug/ml after 16 hrs by spectrophotometric analysis; details: RN4220, 16 h, read-out: GI; procedure, shortened: as §1
Escherichia coli [18] = experiment: Antibacterial activity against Escherichia coli DH5alpha assessed as growth inhibition at 0.75 ug/ml after 16 hrs by spectrophotometric method; details: DH5[alpha], read-out: GI; procedure, shortened: as §1
Escherichia coli [19] = experiment: Antibacterial activity against Escherichia coli DH5alpha assessed as growth inhibition at 10 ug/ml after 16 hrs by spectrophotometric method; details: DH5[alpha], read-out: GI; procedure, shortened: as §1
Staphylococcus aureus [20] = experiment: Antibacterial activity against Staphylococcus aureus RN4220 assessed as growth inhibition at 100 ug/ml after 16 hrs by spectrophotometric analysis; details: RN4220, 16 h, read-out: GI; procedure, shortened: as §1
Staphylococcus aureus [21] = experiment: Antibacterial activity against Staphylococcus aureus RN4220 assessed as growth inhibition at 50 ug/ml after 16 hrs by spectrophotometric analysis; details: RN4220, 16 h, read-out: GI; procedure, shortened: as §1
Escherichia coli [22] = experiment: Antibacterial activity against Escherichia coli DH5alpha assessed as growth inhibition at 5 ug/ml after 16 hrs by spectrophotometric method; details: DH5[alpha], read-out: GI; procedure, shortened: as §1
Staphylococcus aureus [23] = experiment: Antibacterial activity against Staphylococcus aureus RN4220 assessed as growth inhibition at 200 ug/ml after 16 hrs by spectrophotometric analysis; details: RN4220, 16 h, read-out: GI; procedure, shortened: as §1
Bacillus subtilis [24] = experiment: Antibacterial activity against Bacillus subtilis 168 assessed as growth inhibition at 40 ug/ml after 16 hrs by spectrophotometric analysis; details: subsp. subtilis str. 168, 16 h, read-out: GI; procedure, shortened: as §1
Escherichia coli [25] = experiment: Antibacterial activity against Escherichia coli DH5alpha assessed as growth inhibition at 2.5 ug/ml after 16 hrs by spectrophotometric method; details: DH5[alpha], read-out: GI; procedure, shortened: as §1

Row | SMILES | inhibition of growth at 20 µg/mL (Bacillus subtilis [9]) [%] | inhibition of growth at 10 µg/mL (Bacillus subtilis [11]) [%] | inhibition of growth at 10 µg/mL (Escherichia coli [19]) [%] | inhibition of growth at 100 µg/mL (Staphylococcus aureus [20]) [%] | inhibition of growth at 50 µg/mL (Staphylococcus aureus [21]) [%] | inhibition of growth at 5 µg/mL (Escherichia coli [22]) [%] | inhibition of growth at 200 µg/mL (Staphylococcus aureus [23]) [%] | inhibition of growth at 40 µg/mL (Bacillus subtilis [24]) [%] | inhibition of growth at 2.5 µg/mL (Escherichia coli [25]) [%] | other results
1 | Cc1ncc([N+](=O)[O-])n1CCOC(=O)[C@H](Cc1ccccc1)NC(=O)OCc1ccccc1 | – | – | – | – | – | – | – | – | – | inhibition of growth at 300 µg/mL (Staphylococcus aureus [1]): 20.5%; inhibition of growth at 100 µg/mL (Escherichia coli [2]): 7.7%; inhibition of growth at 150 µg/mL (Staphylococcus aureus [3]): 6.66%; inhibition of growth at 75 µg/mL (Staphylococcus aureus [4]): -0.03%; inhibition of growth at 75 µg/mL (Escherichia coli [5]): 5.73%; inhibition of growth at 50 µg/mL (Escherichia coli [6]): 4.44%
2 | CCn1cc(C(=O)O)c(=O)c2cc(F)c(N3CCN(C(=O)C(C)NC(=O)OCc4ccccc4)CC3)cc21 (configuration not stated) | 90.3 | 91.4 | – | – | – | – | – | – | – | inhibition of growth at 1.5 µg/mL (Escherichia coli [7]): 1.25%; inhibition of growth at 60 µg/mL (Staphylococcus aureus [8]): 86.1%; inhibition of growth at 20 µg/mL (Pseudomonas aeruginosa [10]): -19.8%; inhibition of growth at 15 µg/mL (Staphylococcus aureus [12]): 51.5%; inhibition of growth at 10 µg/mL (Pseudomonas aeruginosa [13]): -25.7%; inhibition of growth at 5 µg/mL (Bacillus subtilis [14]): 92.3%; inhibition of growth at 40 µg/mL (Pseudomonas aeruginosa [15]): 25.8%; inhibition of growth at 3 µg/mL (Escherichia coli [16]): 0.77%; inhibition of growth at 30 µg/mL (Staphylococcus aureus [17]): 77.9%; inhibition of growth at 0.75 µg/mL (Escherichia coli [18]): -4.73%
3 | CCn1cc(C(=O)O)c(=O)c2cc(F)c(N3CCN(C(=O)[C@H](C)NC(=O)OCc4ccccc4)CC3)cc21 | 90.5 | 91.4 | – | – | – | – | – | – | – | inhibition of growth at 1.5 µg/mL (Escherichia coli [7]): -0.24%; inhibition of growth at 60 µg/mL (Staphylococcus aureus [8]): 91%; inhibition of growth at 20 µg/mL (Pseudomonas aeruginosa [10]): -14.2%; inhibition of growth at 15 µg/mL (Staphylococcus aureus [12]): 74.1%; inhibition of growth at 10 µg/mL (Pseudomonas aeruginosa [13]): -26.8%; inhibition of growth at 5 µg/mL (Bacillus subtilis [14]): 92.2%; inhibition of growth at 40 µg/mL (Pseudomonas aeruginosa [15]): 20.5%; inhibition of growth at 3 µg/mL (Escherichia coli [16]): 3.52%; inhibition of growth at 30 µg/mL (Staphylococcus aureus [17]): 81.8%; inhibition of growth at 0.75 µg/mL (Escherichia coli [18]): 0.21%
4 | CCn1cc(C(=O)O)c(=O)c2cnc(N3CCNCC3)nc21 [PIPEMIDIC ACID] | 26 | 18.2 | 7.89 | 44.4 | 26.2 | -9.68 | 61.8 | 79.8 | -13 | –
5 | CCn1cc(C(=O)O)c(=O)c2cnc(N3CCN(C(=O)[C@H](Cc4ccccc4)NC(=O)OCc4ccccc4)CC3)nc21 | 13.8 | 6.09 | 9.45 | 60.1 | 49.6 | -6.38 | 72.9 | 77 | -11.5 | –
6 | CCn1cc(C(=O)O)c(=O)c2cnc(N3CCN(C(=O)[C@H](C)NC(=O)OCc4ccccc4)CC3)nc21 | 5.34 | 90.3 | 1.75 | 55.4 | 38 | -12.1 | 63 | 60.1 | -12 | –
7 | CCn1cc(C(=O)O)c(=O)c2cnc(N3CCN(C(=O)[C@@H](NC(=O)OCc4ccccc4)C(C)C)CC3)nc21 | 17 | 4.69 | 27.2 | 60 | 45.7 | -6.67 | 70.6 | 78.2 | -9.71 | –
8 | Cc1ncc([N+](=O)[O-])n1CCOC(=O)[C@@H](NC(=O)OCc1ccccc1)C(C)C | – | – | – | – | – | – | – | – | – | inhibition of growth at 300 µg/mL (Staphylococcus aureus [1]): 13.7%; inhibition of growth at 100 µg/mL (Escherichia coli [2]): 4.47%; inhibition of growth at 150 µg/mL (Staphylococcus aureus [3]): -7.76%; inhibition of growth at 75 µg/mL (Staphylococcus aureus [4]): -7.76%; inhibition of growth at 75 µg/mL (Escherichia coli [5]): 3.26%; inhibition of growth at 50 µg/mL (Escherichia coli [6]): 3.28%
